Efflux pump mplx – inhibitors of Candida antifungal efflux pumps expressed in yeast | 0.44% of 330,000 active | S. cerevisiae Candida pump triplex, Nile Red efflux | inhibition, % at 10 µM;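 active = plate passing quality check with inhibition over a set limit, or well fluorescence over plate mean plus 4 SD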;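 also: Nile Red retained in pooled yeast measured as flow cytometry median fluorescence; 0% = buffer negative control and 100% = Enniatin B positive control; higher means more Nile Red kept so more efflux inhibition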
Cardiac RTF inh – cardiac RTF calcium desensitization; P19429+P45379; IANBD-labeled cardiac RTF, Ca2+ fluorescence; inhibition, % at 7.15 µM; 0.12% of 340,000 active; AID 493244;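 active = inhibition above the mean inhibition of all tested compounds plus 3 SD, cut at about 17% in these data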;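 also: assay run at fixed EC70 calcium of 1.6 mM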
ARNT TACC3 PPI – disrupts binding between human ARNT and TACC3; Q9Y6A5; 0.66% of 390,000 active; AlphaScreen His-ARNT PAS-B/GST-TACC3 binding, luminescence; TACC3 fragment carries E629A point mutation; inhibition, % at 9.99 µM;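 active = mean inhibition of replicates at least 50% and at least half of replicates each reaching 50%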;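 also: 0% = complete ARNT plus TACC3 wells and 100% = ARNT alone without TACC3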
SUMO Mot1 rescue – SUMOylation pathway inhibition by Mot1-301 growth rescue; AID 2716; S. cerevisiae Mot1-301 growth rescue, ATP luminescence, 38.5C; percent above DMSO median, 100 means doubled; growth rescue, % at 18.8 µM; 1% of 320,000 active;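 active = every valid replicate shows activation above 250% relative to neutral control wells; inactive = the rest, any valid replicate at or below 250%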;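 also: OY570 slx delta 5 strain wells were the positive control but not used for scaling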
UCH37 DUB inh – inhibitors of human deubiquitinating enzyme UCH37. purified proteasome/UCH37, Ub-AMC cleavage fluorescence. inhibition, % (concentration not given with the values). 0.33% of 330,000 active. AID 588478;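 active = mean inhibition over replicate wells above about 20%, limit read from the data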;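 also: 0% = compound-free wells with enzyme and 100% = wells lacking proteasome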
Target sequence (Q9Y5K5 whole entry, looked up): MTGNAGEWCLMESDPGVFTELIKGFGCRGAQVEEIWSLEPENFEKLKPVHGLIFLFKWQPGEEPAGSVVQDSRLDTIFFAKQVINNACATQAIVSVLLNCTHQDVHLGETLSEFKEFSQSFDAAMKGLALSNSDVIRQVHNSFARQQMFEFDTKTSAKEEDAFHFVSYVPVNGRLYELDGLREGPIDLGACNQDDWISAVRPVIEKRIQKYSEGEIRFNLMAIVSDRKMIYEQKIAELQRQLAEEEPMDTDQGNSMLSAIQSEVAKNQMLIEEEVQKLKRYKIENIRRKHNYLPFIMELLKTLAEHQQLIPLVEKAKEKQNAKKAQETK
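assay system = human UCH37 enzyme supplied as purified proteasome complex | amount = proteasome at 0.15 nM in the dispensed enzyme solution | schedule = 30 min compound-proteasome preincubation then 25 min substrate reaction, room temperature | measured by = fluorescence, ex 355 nm, em 460 nm | benchmarks = no-proteasome wells (full inhibition) and compound-free wells (no inhibition)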
RTF Ca sens act – cardiac RTF calcium sensitization. P19429+P45379. IANBD-labeled TnC RTF fluorescence at EC20 calcium; 0% EC20 calcium, 100% full calcium. activation, % at 7.2 µM. 0.24% of 340,000 active. AID 493008;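 active = activation above the mean over all tested compounds plus 3 SD, cut at about 30% in these data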;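 also: rise in fluorescence read as greater calcium sensitivity of cardiac thin filaments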
Mot1 SUMO dose – yeast SUMO pathway inhibition in dose response; shares compounds with SUMO Mot1 rescue; S. cerevisiae Mot1-301 galactose growth, ATP luminescence, 24 h; -100 = growth of slx-deleted rescue strain; growth activity, percent, % at 42 µM; 2,300 tested, under 10 active;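 active = Signal drops as the depositor expects, and the fitted half-maximal dose is no more than ten times the top valid tested dose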;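 also: more negative values mean stronger growth rescue toward the control strain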
Numbers without * were called inactive; / = no result shown; + = active, no number. The list is not random: actives were taken first. Their share in the collection is about 2.1%.

SMILES | Efflux pump mplx | Cardiac RTF inh | ARNT TACC3 PPI | SUMO Mot1 rescue | UCH37 DUB inh | RTF Ca sens act | Mot1 SUMO dose
CN(C(=O)c1cncc(Br)c1)C1C2CC3CC(C2)CC1C3 (stereo not drawn) | 0 | -2 | -3 | 780* | 3 | -3 | 0
O=C(NN=C/C(Br)=C/c1ccccc1)c1ccccc1[N+](=O)[O-] | / | / | / | / | 5 | / | /
COc1ccc(Nc2nnc(Cc3ccc(Cl)cc3)c(=O)[nH]2)c(OC)c1 | 0 | 8 | 3 | -16 | 1 | -2 | /
O=C(NN=C1CC(c2ccccc2)Oc2ccccc21)C1CC1 (stereo not drawn) | / | / | / | / | 4 | / | /
CCOC(=O)NN=Cc1ccc([N+](=O)[O-])s1 | / | / | / | / | 7 | / | /
CC(C)NC(=O)COc1ccc(S(=O)(=O)N(C)Cc2ccccc2)cc1 | 0 | -7 | -6 | 363* | -1 | -1 | -1
COC(=O)c1ccc(Cl)c(NC(=O)CN(c2ccc(OC)c(OC)c2)S(C)(=O)=O)c1 | 0 | 2 | -11 | 563* | / | 3 | 0
N[C@H]1CC[C@H](CCn2cc(-c3cccc(F)c3)nn2)O[C@@H]1CO | / | / | 7 | / | / | / | /
CCC(C)c1ccccc1NC(=O)CN(C)CCOc1ccc(Cl)cc1 (stereo not drawn) | 1 | -25 | -12 | -14 | 4 | 3 | /
COc1ccc(CCN(Cc2ccccn2)C(=S)Nc2ccc(C)cc2)cc1OC | 0 | -6 | 23 | -16 | 3 | 1 | /
O=C(Nc1ccccn1)c1cccs1 | 0 | 3 | -3 | -5 | 1 | 1 | /
CCN1C(=NCc2cccc(Cl)c2)N[C@@H](c2cccc(F)c2)C(C(=O)OC)=C1C | 0 | -2 | 4 | 773* | / | -3 | 0
CCC(C(=O)NN=Cc1cccnc1)c1ccccc1 (stereo not drawn) | / | / | / | / | 5 | / | /
COc1cc(/C=C2\NC(=S)N(C)C2=O)ccc1OCc1cccc(F)c1 | 0 | 1 | 1 | 563* | 3 | 2 | 0
CCOc1ccccc1C(=O)NCc1ccc2c(c1)OCO2 | 0 | 5 | 1 | 879* | 5 | 1 | -1
NC(=O)c1sc2nc3c(c(-c4ccco4)c2c1N)CCCC3 | 0 | -7 | 6 | 69 | -7 | 3 | /
CS(=O)(=O)Nc1ccccc1C(=O)NCCSCc1ccccc1 | 0 | -28 | 0 | 523* | -15 | 2 | 0
CC(=NNC(=O)CNC(=O)c1ccco1)c1ccc(Br)cc1 | / | / | / | / | 2 | / | /
C/C=C/c1ccc(OCCN2CCc3ccccc3C2)c(OC)c1 | 0 | 8 | 5 | 8 | 5 | 2 | /
CC(O)C(=O)NN=Cc1ccccc1C(=O)O (stereo not drawn) | / | / | / | / | -1 | / | /
Cc1cccc(C=NNC(=O)C(C)Nc2cccc3ccccc23)n1 (stereo not drawn) | / | / | / | / | 0 | / | /
O=C(C1CC1)N1CCc2cc(Br)cc(S(=O)(=O)NCc3ccc4c(c3)OCO4)c21 | 0 | 0 | -2 | -17 | 1 | 1 | /
Oc1ccc(Br)cc1C=Nn1cnc2ccccc21 | / | / | / | / | -2 | / | /
O=C(NN=C1CCc2ccccc21)C1CC1 | / | / | / | / | 3 | / | /
O=C(N/N=C\c1cn(-c2ccccc2)nc1-c1ccccc1)c1ccc(Br)o1 | 0 | -3 | 1 | + | / | -3 | -1
SMILES | Efflux pump mplx | Cardiac RTF inh | ARNT TACC3 PPI | SUMO Mot1 rescue | UCH37 DUB inh | RTF Ca sens act | Mot1 SUMO dose
COc1ccc(C(=O)NN=C(C)c2cccc(NC(=O)c3ccc(F)cc3)c2)c(OC)c1 | / | / | / | / | 3 | / | /
CC(=O)/C(N)=N/Nc1cccc(Cl)c1 | 0 | 10 | 3 | 437* | 3 | -2 | -1
CCNc1cc2n(c(=O)n1)CCc1cc(OC)c(OC)cc1-2 | 0 | 3 | 26 | 54 | -131 | -6 | /
CCc1nnc(NC(=O)CSc2nc3c(cc2C#N)CCCC3)s1 | 0 | -4 | / | 736* | 3 | -2 | 1
CN(C(=S)NC1=CCS(=O)(=O)C1)C1CCCCC1 | 0 | -3 | -10 | 581* | 7 | 1 | -1
COc1ccc(CN2CCN(C(=O)c3cc(-c4cccnc4)nc4ccc(Cl)cc34)CC2)c(OC)c1OC | 0 | 5 | 2 | 510* | 3 | 4 | 0
CNc1csc(C)c(C)c1=O | 0 | -9 | 3 | 448* | 1 | 1 | 0
CCN(CC1COc2ccccc2O1)C(=S)NCCCN(C)C (stereo not drawn) | 0 | -8 | -10 | + | 5 | 5 | 0
O=C(NCCCN1CCCCCC1)C1CCCN(S(=O)(=O)c2cccc3nsnc23)C1 (stereo not drawn) | 0 | -14 | / | -5 | 1 | 2 | /
COc1cc(/C=N/NC(=S)NCc2ccco2)cc(OC)c1OC | 0 | 3 | 7 | 498* | / | 0 | -1
COc1ccc(-c2cc(NCCc3ccncc3)n3ncnc3n2)cc1 | 0 | -3 | -1 | / | -3 | 5 | /
O=C1c2ccccc2C(=O)N1Cc1ccco1 | 0 | -8 | -3 | -13 | -1 | 2 | /
COc1ccccc1C=NOCC(=O)NCc1ccc2c(c1)OCO2 | / | / | / | / | 5 | / | /
CCC1OC2(C)OC(=N)C1(C#N)C(C#N)(C#N)C2c1ccccc1 (stereo not drawn) | 0 | -17 | 0 | 156 | -88 | 15 | /
O=C(NN=C/C=C\c1ccccc1[N+](=O)[O-])c1cc(-c2ccccc2)nc2ccccc12 | / | / | / | / | 6 | / | /
O=C(CCNS(=O)(=O)c1cccc2nsnc12)NCCC1=CCCCC1 | 0 | -1 | 1 | 712* | 7 | 0 | 0
COc1ccc(CC(=O)NN=Cc2ccc(-c3ccc(F)cc3)o2)cc1OC | / | / | / | / | 2 | / | /
CCNc1ccccc(C(=O)/C=C/c2ccc3c(c2)OCO3)c1=O | 0 | -2 | 16 | 439* | 6 | 0 | 0
COc1cccc(C=NNc2ncnc(Cl)c2N)c1O | / | / | / | / | 4 | / | /
Cc1cc(OC(C)C(=O)NN=CCC(C)c2ccccc2)ccc1Cl (stereo not drawn) | / | / | / | / | 1 | / | /
CN(C)C=Nc1c(C#N)cnn1-c1ccc(C(F)(F)F)cn1 | / | / | / | / | 4 | / | /
COC(=O)CCCC(=O)NCC1(N(C)Cc2ccccc2)Cc2ccccc2C1 | 0 | 2 | -12 | 387* | -2 | -5 | 1
CC[n+]1c(/C=C/N(C)c2ccccc2)n(-c2ccccc2)c2ccc(-c3nc4ccccc4s3)cc21 | 0 | 5 | 41 | 501* | -17 | -5 | -1
O=C1CC(c2c[nH]c3ccccc23)C(=O)N1c1ccccc1 (stereo not drawn) | 0 | -7 | -1 | 709* | 0 | -1 | 0
N#CC(CC(=O)c1ccc(F)cc1)c1ccc2c(c1)OCO2 (stereo not drawn) | 0 | -3 | -6 | 420* | 1 | -5 | 0

Screening results: PubChem, several laboratories
